High-throughput results from PubChem BioAssay.
A selection: hits, their analogues and other compounds. The true share with any hit is near 2.3%.
EBNA-1 inhibitor – blocks EBNA-1 binding to DNA. EBNA-1 DNA binding, fluorescence polarization. inhibition, % at 14.8 µM. 300,000 tested, 0.34% active. AID 1950; in the data active = inhibition above about 28%
GPR7 antagonist – blocks human GPR7 receptor signaling | P48145 | GPR7-expressing cells, fluorescence antagonist assay | inhibition, % at 4.4 µM | 290,000 tested, 1.1% active; in the data active = inhibition above about 16%, passing the limit was not always enough;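 also: cells stimulated with the agonist NPW; 0% = agonist with vehicle and 100% = vehicle without agonist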
core dimer inh – blocks dimerization of HCV core protein; inhibition, % at 5 µM; AID 1899; 300,000 tested, 0.33% active; TR-FRET GST/Flag-core106 dimerization, 1536-well;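 active = inhibition above the mean of all tested compounds plus 3 SD, set per screening campaign, cut at about 45% in these data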
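System: GST-tagged and Flag-tagged HCV core protein residues 1-106 / Input: core106 proteins, GST 13.5 nM and Flag 17 nM / Buffer or medium: KF-containing HEPES buffer, pH 7.45, DTT, CHAPS, BSA / Probe or stimulus: Eu-anti-GST and XL665-anti-Flag labelled anti-tag antibodies / Schedule: 4 h, 22.5 °C incubation / Technique: TR-FRET 671 and 617 nm emission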
NS3 helicase inh – HCV NS3 helicase inhibition. NS3 helicase DNA unwinding, Cy5 molecular beacon fluorescence. inhibition, % at 10.9 µM. 290,000 tested, 0.56% active;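 active = inhibition above the mean of all tested compounds plus 3 SD, set per campaign, cut at about 35% in these data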;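 also: 0% = DMSO wells and 100% = thioflavine S control wells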
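Assay system – hepatitis C virus NS3 helicase domain fragment enzyme · Buffer or medium – MOPS pH 6.5, MgCl2, DTT, Tween20, BSA · Reagent – Cy5/quencher beacon DNA duplex and ATP to start · Compound – single 10.9 µM dose · Timing – 1 h at 25 °C · Technique – Cy5 beacon fluorescence read at start and 1 h · Measure – % inhibition of unwinding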
EBV gp42 inh – inhibitors of Epstein-Barr virus glycoprotein 42. AID 1085. inhibition, % (tested at 21.74 µM). Fluorescence polarization binding assay, mP read-out. Q1HVG2. 220,000 tested, 0.42% active; in the data active = inhibition above about 50%
Target sequence (Q1HVG2 whole entry, looked up): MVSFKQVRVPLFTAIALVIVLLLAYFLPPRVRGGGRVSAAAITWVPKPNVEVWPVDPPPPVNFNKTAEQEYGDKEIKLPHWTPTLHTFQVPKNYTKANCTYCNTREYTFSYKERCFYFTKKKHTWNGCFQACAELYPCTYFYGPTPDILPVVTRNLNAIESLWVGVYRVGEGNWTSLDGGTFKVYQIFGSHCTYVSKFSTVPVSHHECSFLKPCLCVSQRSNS
ZTA counter – ZTA (EBV) inhibition in EBNA-1 counter-screen; ZTA-DNA binding, fluorescence polarization; inhibition, % at 11 µM; 320,000 tested, 0.15% active; AID 2234; in the data active = inhibition above about 33%
Target sequence (P03206 whole entry, looked up): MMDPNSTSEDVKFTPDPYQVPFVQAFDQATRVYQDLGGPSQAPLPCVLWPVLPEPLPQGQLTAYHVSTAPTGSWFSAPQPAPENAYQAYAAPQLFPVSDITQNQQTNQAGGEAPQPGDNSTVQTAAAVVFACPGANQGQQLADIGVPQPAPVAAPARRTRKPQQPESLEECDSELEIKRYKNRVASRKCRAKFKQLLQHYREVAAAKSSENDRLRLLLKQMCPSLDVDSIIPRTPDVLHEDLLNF
GPR7 antag conf – human GPR7 antagonism, confirmation assay. shares compounds with GPR7 antagonist. GPR7-expressing cells, calcium fluorescence antagonist mode. inhibition, % at 4.4 µM. 2,400 tested, 52% active; in the data active = inhibition above about 24%;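 also: stimulated with the GPR7 agonist NPW; 0% = agonist plus vehicle and 100% = vehicle alone without agonist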
MCHR1 antag – MCHR1 (human) antagonism in GPR7 counter-screen; shares compounds with GPR7 antagonist; MCHR1-expressing cells, fluorescence antagonist assay; inhibition, % at 4.4 µM; 2,400 tested, 62% active; in the data active = inhibition above about 22%;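 also: 0% = vehicle with agonist and 100% = vehicle without agonist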
* = called active by the depositor; nt = no result given.

SMILES	EBNA-1 inhibitor	GPR7 antagonist	core dimer inh	NS3 helicase inh	EBV gp42 inh	ZTA counter	GPR7 antag conf	MCHR1 antag
CCCCOc1ccc(-c2cn3ccccc3n2)cc1[N+](=O)[O-]	-0.8	-6.0	2.3	12.4	2.8	3.0	nt	nt
O=C(COc1ccc(Br)cc1CNC1CCCC1)Nc1ccccc1	-4.1	11.4	7.3	-20.4	-4.0	-2.0	nt	nt
C#CCNC(=O)C1=C[C@@H](c2ccc(C#C)cc2)C[C@@H](OCc2ccc(CO)cc2)O1	5.9	nt	20.7	nt	nt	-1.8	nt	nt
COC(=O)c1ccc(NC(=O)Nc2cccc(F)c2)cc1	-7.1	31.6*	3.0	-29.4	-6.2	-13.0	53.7*	64.6*
COCCCNC(=O)/C=C1\Sc2ccccc2N(Cc2ccccc2F)C1=O	-0.7	nt	-6.1	-3.6	6.0	-8.6	nt	12.3
COc1cc2c(cc1OC)C1(CCCCC1)CN(C)C2	-1.3	1.8	3.2	5.3	-16.7	-9.2	nt	nt
CSc1ncccc1C(=O)NCCc1ccccc1F	9.8	0.1	0.6	7.6	nt	12.8	nt	nt
CSc1ccc(-c2nc3cnccn3c2Nc2ccc3c(c2)OCO3)cc1	-6.0	26.9*	-1.2	-9.0	-19.7	-7.7	14.8	2.3
O=C(c1ccccc1F)N1CCN(c2cccc(C(F)(F)F)c2)CC1	-1.6	22.7*	0.5	-7.0	-11.5	3.1	9.8	6.9
CCC[C@@H](CNC)NC[C@H](Cc1ccccc1)NCCCCc1ccccc1	4.3	41.1*	-15.7	-71.3	nt	-4.6	51.0*	71.3*
[O-]/C(=C(\C(=S)Nc1ccc(SC(F)F)cc1)[n+]1ccccc1)c1ccc(Cl)cc1Cl	-8.3	-7.0	11.6	-21.2	-3.1	-6.6	nt	nt
COc1ccc(N(C)S(=O)(=O)c2cccc(C(=O)NC3CCCCC3C)c2)cc1 (centres undefined)	5.3	43.4*	5.2	-3.8	-12.8	18.0	42.1*	39.1*
CCOc1ccc(/C=C2\N=C(c3cccs3)OC2=O)cc1OC	7.0	-6.5	3.3	-3.5	-142.1	12.1	nt	nt
O=C(c1ccccc1)N(NC(=O)C(O)(c1ccccc1)c1ccccc1)c1cccc(F)c1	3.8	37.0*	-1.9	-19.0	8.9	-2.4	14.8	64.1*
Cc1ccc(C(O)(C(=O)NN(C(=O)c2ccccc2)c2ccccc2)c2ccc(C)cc2)cc1	12.0	35.8*	2.9	-5.8	-18.3	-1.4	39.5*	22.9*
O=C(COc1ccccc1)Nc1ccc(S(=O)(=O)N2CCCCCC2)cc1	-1.5	-1.2	3.8	7.5	-3.0	7.5	nt	nt
N#Cc1nc(COc2ccc(-c3ccccc3)cc2)oc1NCCCN1CCOCC1	0.3	23.8*	-5.6	-83.4	3.1	13.4	41.0*	56.1*
CCn1nnnc1NCc1cccc(Cl)c1	-0.4	-11.7	-2.6	1.4	-2.5	-7.3	nt	nt
C/C(=N\NC(=O)CCC(=O)N/N=C(\C)c1ccc(C)o1)c1ccc(C)o1	1.4	nt	-2.8	nt	nt	11.8	nt	nt
CCOc1ccccc1N(C(=O)c1ccco1)C(C(=O)NC1CCCC1)c1cccs1 (centres undefined)	-6.5	-1.0	-10.5	11.9	nt	-3.7	nt	nt
Cc1cccc(-c2nnc(SCC(=O)Nc3cccc(C(=O)N4CCOCC4)c3)n2C)c1	2.8	12.8	-1.6	-1.1	-2.0	10.7	nt	nt
COC(=O)CSc1ncnc2scc(-c3ccccc3)c12	-5.7	3.2	0.8	0.3	-6.7	-4.9	nt	nt
COc1ccc(N2CCN(c3oc(COc4ccccc4)nc3C#N)CC2)cc1	-1.4	43.6*	1.6	-11.1	-13.3	9.1	48.6*	46.1*
COc1ccccc1NC(=O)N1CCN(c2cccc(C(F)(F)F)c2)CC1	-13.0	-7.1	-4.4	-0.6	3.9	-4.3	nt	nt
CC(C)(C)C(=O)Nc1ccc(Sc2ccc([N+](=O)[O-])cc2)cc1	-2.3	24.7*	-1.6	-5.6	12.8	-8.0	23.1	69.5*
O=C(CSc1nc(-c2ccccc2)cs1)Nc1nccs1	19.6	27.3*	3.9	0.0	-6.8	3.3	2.9	15.9
